Laboratory results reported in ChEMBL document CHEMBL1128471, “Reversible inhibitors of the gastric (H+/K+)-ATPase. 4. Identification of an inhibitor with an intermediate duration of action” (J Med Chem, 1995).

Assays:
[1] = target: T1, Potassium-transporting ATPase (Rattus norvegicus) (UniProt P09626+P18598); assay: Inhibition of pentagastrin-stimulated gastric acid secretion at a single dose of 10 umol/kg.; type: functional; details: Stomach
How it was run: (§1)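 Anesthetized, lumen-perfused rats were given pentagastrin to stimulate gastric acid secretion, and compounds were given iv. The value is an ED50 (µmol/kg iv) with 95% confidence limits, or percent inhibition ± SEM at a single 10 µmol/kg iv dose.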

[2] = target: Potassium-transporting ATPase (Sus scrofa, UniProt P19156); assay: Inhibition of K+ -stimulated gastric ATPase activity was measured using lyophilized gastric vesicles at pH 7; type: tissue-based, Stomach
Sequence of Potassium-transporting ATPase (P18434 whole entry): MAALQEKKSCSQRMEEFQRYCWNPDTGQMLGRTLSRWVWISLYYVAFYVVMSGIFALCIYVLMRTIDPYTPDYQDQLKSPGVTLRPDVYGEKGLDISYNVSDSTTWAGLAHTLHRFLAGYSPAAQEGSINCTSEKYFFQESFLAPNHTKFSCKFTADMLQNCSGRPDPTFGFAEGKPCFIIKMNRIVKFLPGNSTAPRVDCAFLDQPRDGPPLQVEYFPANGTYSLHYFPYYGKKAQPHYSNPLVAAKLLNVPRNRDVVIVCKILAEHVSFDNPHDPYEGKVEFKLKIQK
Sequence of Potassium-transporting ATPase (P19156 whole entry): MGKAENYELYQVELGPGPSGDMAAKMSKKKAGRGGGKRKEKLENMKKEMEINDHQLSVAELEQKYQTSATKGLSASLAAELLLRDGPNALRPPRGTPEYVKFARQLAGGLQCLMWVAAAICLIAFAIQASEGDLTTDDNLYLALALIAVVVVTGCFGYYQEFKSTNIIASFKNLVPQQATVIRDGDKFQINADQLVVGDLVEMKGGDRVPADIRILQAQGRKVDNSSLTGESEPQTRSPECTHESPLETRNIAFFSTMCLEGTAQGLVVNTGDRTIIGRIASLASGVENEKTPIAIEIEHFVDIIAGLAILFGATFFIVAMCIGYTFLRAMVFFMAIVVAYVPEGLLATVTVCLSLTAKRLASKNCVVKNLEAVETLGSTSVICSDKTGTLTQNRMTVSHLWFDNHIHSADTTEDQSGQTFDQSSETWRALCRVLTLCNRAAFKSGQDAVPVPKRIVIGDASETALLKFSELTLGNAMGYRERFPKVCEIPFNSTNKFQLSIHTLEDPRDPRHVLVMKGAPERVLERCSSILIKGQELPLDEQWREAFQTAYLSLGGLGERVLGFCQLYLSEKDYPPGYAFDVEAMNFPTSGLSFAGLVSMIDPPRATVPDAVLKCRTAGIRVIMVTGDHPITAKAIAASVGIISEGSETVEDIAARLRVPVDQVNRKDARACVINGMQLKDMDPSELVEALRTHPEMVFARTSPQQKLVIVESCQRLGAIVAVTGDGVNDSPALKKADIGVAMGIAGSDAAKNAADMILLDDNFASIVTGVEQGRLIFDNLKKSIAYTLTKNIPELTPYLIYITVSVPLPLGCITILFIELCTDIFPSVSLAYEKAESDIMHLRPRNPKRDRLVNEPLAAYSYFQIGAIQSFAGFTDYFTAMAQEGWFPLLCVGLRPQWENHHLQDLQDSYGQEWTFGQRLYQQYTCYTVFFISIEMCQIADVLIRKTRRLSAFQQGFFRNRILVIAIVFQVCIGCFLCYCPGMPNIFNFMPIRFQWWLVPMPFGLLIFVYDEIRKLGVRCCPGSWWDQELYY
How it was run: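 K+-stimulated ATPase activity was measured in lyophilized (permeabilized) gastric vesicles at pH 7. The value is an IC50, or percent inhibition at the stated concentration where no IC50 could be determined.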

[3] = target: T1, Potassium-transporting ATPase (Rattus norvegicus); assay: Inhibition of pentagastrin-stimulated gastric acid secretion in the anesthetized rat after iv administration; type: functional, organism-based; details: Stomach; how it was run: as §1
Canis familiaris = assay: Mean percent peak inhibition of histamine-stimulated gastric acid secretion in the heidenhain pouch dog following a single dose of 1 umol/kg through iv administration.; type: functional; details: Canis lupus familiaris, Stomach

| Compound | inhibition [1] [%] | IC50 [2] [µM] | ED50 [3] [µmol/kg] | inhibition in vivo at 1 µmol/kg (Canis familiaris) [%] |
| --- | --- | --- | --- | --- |
| CCCC(=O)c1cnc2c(OC)cccc2c1Nc1cccc(CO)c1C | 44 | 6 |  |  |
| CCCC(=O)c1cnc2c(NCCc3cnc[nH]3)cccc2c1Nc1ccccc1C |  | 1.4 |  |  |
| CCCC(=O)c1cnc2c(OCCOCCOCCO)cccc2c1Nc1ccc(F)cc1C | 51 | 3.6 |  |  |
| CCCC(=O)c1cnc2c(OC)cccc2c1Nc1ccc(N)cc1C | 15 | 1.5 |  |  |
| CCCC(=O)c1cnc2c(OCCCC(=O)Nc3ccncc3)cccc2c1Nc1ccccc1C | 46 | 2.6 |  |  |
| CCCC(=O)c1cnc2c(OCCCc3c[nH]cn3)cccc2c1Nc1c(C)cccc1C | 40 |  |  |  |
| CCCC(=O)c1cnc2c(OCCCC(=O)NC(C)(C)CO)cccc2c1Nc1c(C)cccc1C | 61 | 2.8 |  |  |
| CCCC(=O)c1cnc2c(OCCCO)cccc2c1Nc1c(C)cccc1C | 75 | 1.21 |  |  |
| CCCC(=O)c1cnc2c(OC)cccc2c1Nc1ccccc1COC | 43 |  |  |  |
| CCCC(=O)c1cnc2c(OCCCC(N)=O)cccc2c1Nc1c(C)cccc1C | 72 | 2.2 |  |  |
| CCCC(=O)c1cnc2c(OC)cccc2c1Nc1cc(C)ccc1C | 48 | 2.5 |  |  |
| CCCC(=O)c1cnc2c(C3OC3CO)cccc2c1Nc1ccccc1C (stereo in doubt; 29a) | 56 |  |  |  |
| CCCC(=O)c1cnc2c(OCCCc3cnc[nH]3)cccc2c1Nc1c(C)cccc1C |  | 0.6 |  |  |
| CCC(=O)c1cnc2c(OCCCNc3nccs3)cccc2c1Nc1c(C)cccc1C | 48 | 1.7 |  |  |
| CCCC(=O)c1cnc2c(COC(=O)CC)cccc2c1Nc1ccccc1C |  | 18.4 |  |  |
| CCCC(=O)c1cnc2c(OCCCN(C)CCCc3ccccc3)cccc2c1Nc1ccccc1C | 52 | 0.74 |  |  |
| CCCC(=O)c1cnc2c(OC)cccc2c1Nc1ccccc1O | 41 | 1.3 |  |  |
| CCCC(=O)c1cnc2c(CC(=O)OC)cccc2c1Nc1ccccc1C | 43 | 5.4 |  |  |
| CCCC(=O)c1cnc2ccccc2c1Nc1ccccc1C |  |  | 5.45 |  |
| CCCC(=O)c1cnc2c(COC(=O)NC)cccc2c1Nc1ccccc1C | 49 | 6.6 |  |  |
| CCCC(=O)c1cnc2c(C(O)CN(C)C)cccc2c1Nc1ccccc1C (stereo not drawn) | 11 |  |  |  |
| C=CC(O)c1cccc2c(Nc3ccccc3C)c(C(=O)CCC)cnc12 (stereo not drawn) | 49 | 0.66 |  |  |

| Compound | inhibition [1] [%] | IC50 [2] [µM] | ED50 [3] [µmol/kg] | inhibition in vivo at 1 µmol/kg (Canis familiaris) [%] |
| --- | --- | --- | --- | --- |
| CCCC(=O)c1cnc2c(CC(=O)O)cccc2c1Nc1ccccc1C | 24 | 7.2 |  |  |
| CCCC(=O)c1cnc2c(OCCCN(C)C)cccc2c1Nc1ccc(F)cc1C | 37 |  |  |  |
| CCCC(=O)c1cnc2c(C(=O)OC)cccc2c1Nc1ccccc1C |  | 0.58 | 13.4 |  |
| CCCC(=O)c1c(C)nc2ccccc2c1Nc1ccccc1C |  | 34 |  |  |
| CCC(=O)c1cnc2c(Oc3ccccn3)cccc2c1Nc1c(C)cccc1C | 77 | 4.7 |  | 81 |
| CCCC(=O)c1cnc2c(/C=C/CO)cccc2c1Nc1ccccc1C | 68 | 2.3 |  | 17 |
| CCCC(=O)c1cnc2c(C)cccc2c1Nc1ccc(OC)cc1C |  | 1.7 | 4.7 |  |
| CCCC(=O)c1cnc2c(C3OC3CO)cccc2c1Nc1ccccc1C (stereo in doubt; 29b) [listing 1 of 2 here] | 52 |  |  |  |
| CCCC(=O)c1cnc2c(OC)cccc2c1Nc1c(OC)cc(OC)cc1OC | 24 | 4.6 |  |  |
| CCCC(=O)c1cnc2c(OC)cccc2c1Nc1ccc(NC(C)=O)cc1C |  | 12 |  |  |
| CCCC(=O)c1cnc2c(OC)cccc2c1Nc1ccc(OC)cc1OC | 53 | 2.1 |  |  |
| CCCC(=O)c1cnc2c(OC)cccc2c1Nc1ccc(N(C)C)cc1C | 20 | 2.32 |  |  |
| CCCC(=O)c1cnc2c(OC)cccc2c1Nc1c(C)cc(O)c(O)c1C | 50 | 2.8 |  |  |
| CCCC(=O)c1cnc2c(OCCCc3nc4ccccc4[nH]3)cccc2c1Nc1c(C)cccc1C | 50 | 1.4 |  |  |
| CCCC(=O)c1cnc2c(C(N)=O)cccc2c1Nc1ccccc1C | 39 | 1.9 |  |  |
| CCCC(=O)c1cnc2c(OCCO)cccc2c1Nc1ccc(O)cc1C | 70 | 0.21 |  |  |
| CCCC(=O)c1cnc2c(N)cccc2c1Nc1ccccc1C | 59 | 6 |  |  |
| CCCC(=O)c1cnc2c(C(C)=O)cccc2c1Nc1ccccc1C | 37 | 1.5 |  |  |
| CCCC(=O)c1cnc2ccc(O)cc2c1Nc1ccccc1C | 58 | 0.24 |  |  |
| CCCC(=O)c1cnc2c(C3COCO3)cccc2c1Nc1ccccc1C (stereo not drawn) | 31 | 36 |  |  |
| CCCC(=O)c1cnc2c(OC)cccc2c1Nc1cc(C)cc(C)c1 | 39 | 11.3 |  |  |
| CCCC(=O)c1cnc2ccc(OC)cc2c1Nc1ccccc1C | 59 | 7 |  |  |

| Compound | inhibition [1] [%] | IC50 [2] [µM] | ED50 [3] [µmol/kg] | inhibition in vivo at 1 µmol/kg (Canis familiaris) [%] |
| --- | --- | --- | --- | --- |
| Cc1ccccc1Nc1c(C(=O)C(C)C)cnc2c(O)cccc12 | 48 | 1.2 |  |  |
| CCCC(=O)c1cnc2c(OC)cccc2c1Nc1ccc(O)cc1 | 39 | 0.67 |  |  |
| CCCC(=O)c1cnc2c(NCCc3c[nH]cn3)cccc2c1Nc1ccccc1C | 31 |  |  |  |
| CCCC(=O)c1cnc2c(OC)cccc2c1Nc1c(C)cc2c(c1C)OCO2 | 51 |  |  |  |
| CCCC(=O)c1cnc2c(OC)cc(O)cc2c1Nc1ccccc1C | 63 | 1.3 |  |  |
| CCCC(=O)c1cnc2c(OC)cccc2c1Nc1ccccc1CO | 33 |  |  |  |
| CCCC(=O)c1cnc2c(C)cccc2c1Nc1ccccc1OC |  | 2.2 | 3.98 |  |
| CCCC(=O)c1cnc2c(OC)cccc2c1Nc1ccc(C)cc1C | 59 | 4.3 |  |  |
| CCCC(=O)c1cnc2c(O)cccc2c1Nc1ccccc1C | 39 | 3.3 |  |  |
| CCC(=O)c1cnc2c(O)cccc2c1Nc1ccccc1C | 45 | 0.86 |  |  |
| Cc1ccccc1Nc1c(C(=O)C(C)C)cnc2c(CO)cccc12 |  |  | 1.86 |  |
| CCCC(=O)c1cnc2ccc(CO)cc2c1Nc1ccccc1C | 46 |  |  |  |
| CCCC(=O)c1cnc2c(OC)cccc2c1Nc1cc(CO)ccc1C | 25 |  |  |  |
| CCCC(=O)c1cnc2c(OC)cc(O)cc2c1Nc1ccc(F)cc1C | 54 | 2.1 |  |  |
| CCCC(=O)c1cnc2c(OCCCC(=O)OCC)cccc2c1Nc1ccccc1C | 52 | 1.6 |  |  |
| CCCC(=O)c1cnc2c(OCCCNc3ccccn3)cccc2c1Nc1c(C)cccc1C | 49 | 0.9 |  |  |
| COCCOc1cccc2c(Nc3ccc(F)cc3C)c(C(=O)C(C)C)cnc12 | 57 | 1.7 |  |  |
| CCCC(=O)c1cnc2c(C3OC3CO)cccc2c1Nc1ccccc1C (stereo in doubt; 29b) [listing 2 of 2 here] |  | 3.1 |  |  |
| CCCC(=O)c1cnc2c(C=O)cccc2c1Nc1ccccc1C | 64 | 1.2 |  | 51 |
| CCCC(=O)c1cnc2c(C(C)=O)cccc2c1Nc1ccc(O)cc1C | 44 | 0.55 |  |  |
| CCCC(=O)c1cnc2c(OCCCN3CCCCC3)cccc2c1Nc1ccccc1C | 31 | 0.5 |  |  |
| CCCC(=O)c1cnc2ccc(O)cc2c1Nc1ccc(O)cc1C | 51 | 0.071 |  |  |

| Compound | inhibition [1] [%] | IC50 [2] [µM] | ED50 [3] [µmol/kg] | inhibition in vivo at 1 µmol/kg (Canis familiaris) [%] |
| --- | --- | --- | --- | --- |
| CCCC(=O)c1cnc2c(CO)cccc2c1Nc1ccc(F)cc1C | 55 |  |  |  |
| CCCC(=O)c1cnc2c(OCCCN(C)Cc3ccccc3)cccc2c1Nc1ccccc1C | 39 | 0.65 |  |  |
| CCCC(=O)c1cnc2c(OCCCN(C)C)cccc2c1Nc1ccccc1C | 43 | 0.39 |  | 14 |
| CCCC(=O)c1cnc2c(C(O)CN3CCOCC3)cccc2c1Nc1ccccc1C (stereo not drawn) | 4 |  |  |  |
| CCCC(=O)c1cnc2ccc(N)cc2c1Nc1c(C)cccc1C | 35 | 0.16 |  |  |
| CCCC(=O)c1cnc2cc(O)ccc2c1Nc1ccccc1C | 56 | 1.2 |  |  |
| CCCC(=O)c1cnc2c(OCCCN3CCOCC3)cccc2c1Nc1ccccc1C | 48 | 0.89 |  |  |
| CCCC(=O)c1cnc2c(OCCN(C)C)cccc2c1Nc1ccccc1C | 22 | 0.52 |  |  |
| CCCC(=O)c1cnc2c(O)cccc2c1Nc1ccc(F)cc1C | 33 | 7.6 |  |  |
| CCCC(=O)c1cnc2c(OC)cccc2c1Nc1c(C)cc(C)cc1C |  | 3.1 | 10.8 |  |
| CCCC(=O)c1cnc2c(OC)cccc2c1Nc1ccc(NS(C)(=O)=O)cc1C |  | 45 |  |  |
| Cc1cc(F)ccc1Nc1c(C(=O)C(C)C)cnc2c(O)cccc12 | 20 | 2.7 |  |  |
| CCCC(=O)c1cnc2c(OC)cccc2c1Nc1ccc(OCCCn2ccnc2)cc1C |  | 34 |  |  |
| CCCC(=O)c1cnc2c(NCCO)cccc2c1Nc1ccccc1C | 62 | 7.1 |  |  |
| CCCC(=O)c1cnc2c(C)cccc2c1Nc1ccccc1Cl |  | 6.3 |  |  |
| CCCC(=O)c1cnc2c(Oc3ccnc(Cl)c3)cccc2c1Nc1ccccc1C | 33 | 6.9 |  |  |
| CCCC(=O)c1cnc2c(OCCCN3CCCC3)cccc2c1Nc1ccccc1C | 31 | 0.51 |  |  |
| CCCC(=O)c1cnc2c(OCCOCCO)cccc2c1Nc1ccc(F)cc1C | 49 |  |  |  |
| CCCC(=O)c1cnc2c(NCCCN3CCOCC3)cccc2c1Nc1ccccc1C | 47 | 2.4 |  |  |
| CCCC(=O)c1cnc2c(N)cccc2c1Nc1c(C)cccc1C | 57 | 5.8 |  |  |
| CCC(=O)c1cnc2c(O)cccc2c1Nc1ccc(F)cc1C | 48 | 1.9 |  |  |
